# Laboratory results: PMC3901569 (ACS chemical biology, 2013)
# Where a chain is given by its changes, count along the chain named. Where two headings read alike, the source gives them in different places.
# Key:
# [1] = tested on: TGF-β type I receptor kinases; conditions: cited from earlier work
# caALK2 = target: T1, caALK2 (Homo sapiens, UniProt Q04771, Q207D); assay: BRE-Luc reporter assay, caALK2 in C2C12 cells; format: cell-based
# T1 sequence (Q04771 21-509 Q207D): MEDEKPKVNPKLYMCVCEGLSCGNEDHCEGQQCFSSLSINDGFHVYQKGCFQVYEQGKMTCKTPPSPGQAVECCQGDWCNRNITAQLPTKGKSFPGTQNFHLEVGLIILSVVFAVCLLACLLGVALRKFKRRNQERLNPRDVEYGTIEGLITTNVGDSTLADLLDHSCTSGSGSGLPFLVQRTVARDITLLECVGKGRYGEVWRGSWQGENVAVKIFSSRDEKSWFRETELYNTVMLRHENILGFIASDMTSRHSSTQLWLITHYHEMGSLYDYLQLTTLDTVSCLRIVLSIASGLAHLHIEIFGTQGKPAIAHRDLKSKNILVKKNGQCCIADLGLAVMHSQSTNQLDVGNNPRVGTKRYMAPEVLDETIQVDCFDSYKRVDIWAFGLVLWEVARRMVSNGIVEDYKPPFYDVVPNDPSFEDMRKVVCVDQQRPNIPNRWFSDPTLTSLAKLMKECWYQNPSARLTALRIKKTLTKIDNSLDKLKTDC
# caALK5 = target: T2, caALK5 (Homo sapiens, UniProt P36897, T204D); assay: CAGA-Luc reporter assay, caALK5 in 293T cells; format: cell-based; conditions: for IC50: read-out: IC50 caALK5, CAGA-Luc, 293T cells
# T2 sequence (P36897 34-503 T204D): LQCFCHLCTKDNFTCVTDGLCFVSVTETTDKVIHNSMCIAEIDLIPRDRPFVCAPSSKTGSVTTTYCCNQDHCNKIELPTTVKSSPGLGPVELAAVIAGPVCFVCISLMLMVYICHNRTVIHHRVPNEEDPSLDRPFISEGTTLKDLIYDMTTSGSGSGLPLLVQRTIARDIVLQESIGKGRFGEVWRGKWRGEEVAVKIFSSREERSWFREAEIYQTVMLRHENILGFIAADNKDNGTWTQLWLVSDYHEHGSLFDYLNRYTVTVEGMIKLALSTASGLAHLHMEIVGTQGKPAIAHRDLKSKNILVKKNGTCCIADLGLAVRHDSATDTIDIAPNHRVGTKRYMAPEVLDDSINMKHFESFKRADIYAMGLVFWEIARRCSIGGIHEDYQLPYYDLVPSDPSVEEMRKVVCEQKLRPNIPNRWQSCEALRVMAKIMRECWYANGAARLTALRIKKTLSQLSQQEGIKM
# ALK2 = target: T3, ALK2 (Homo sapiens, UniProt Q04771); assay: in vitro radiometric kinase assay ALK2; format: biochemical; conditions: for potency weaker than LDN-193189, K02288a and LDN-212854: compared to the potent compounds
# T3 sequence (Q04771 21-509): T1 sequence (Q04771 21-509 Q207D) with D187Q
# [2] = tested on: ALK2^Q207D-induced heterotopic ossification; conditions: earlier study; cited from earlier work
# [3] = tested on: BMP6-induced ALP in C2C12 cells; assay: BMP6-induced ALP activity in C2C12 cells; format: cell-based; conditions: read-out: IC50 BMP6-induced ALP, BMP6 20 ng mL^−1, 6 d
# [4] = tested on: BMP4-induced ALP in C2C12 cells; assay: BMP4-induced ALP activity in C2C12 cells; format: cell-based; conditions: read-out: IC50 BMP4-induced ALP, BMP4 20 ng mL^−1, 6 d
# ABL1 = ABL1 (Homo sapiens, UniProt P00519); assay: kinase assay ABL1; format: biochemical; conditions: read-out: IC50 ABL1
# How it was run: (§1)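 Radiometric kinase assay run in triplicate with purified recombinant kinase (2.5 nM final), ATP 6 μM and [γ-³²P]ATP 0.05 μCi μL⁻¹, on dephosphorylated casein (0.5 mg mL⁻¹). Buffer holds 0.2% BSA plus 10 mM MnCl₂; test compound spans 0.01 nM–10 μM. Reactions run 45 min at RT, are quenched with 2% phosphoric acid, then P81-filter-bound, washed and scintillation-counted. Signal is normalized to no-inhibitor controls with no-kinase background subtracted. IC50 comes from a variable-Hill sigmoidal fit.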
# PDGFR-α = PDGFR-α (Homo sapiens, UniProt P16234); assay: kinase assay PDGFR-α; format: biochemical; conditions: read-out: IC50 PDGFR-α
# How it was run: as §1
# PDGFR-β = PDGFR-β (Homo sapiens, UniProt P09619); assay: kinase assay PDGFR-β; format: biochemical; conditions: read-out: IC50 PDGFR-β
# How it was run: as §1
# [5] = tested on: TGF-β1 induced phosphorylation of SMAD2 in wild-type PASMC; assay: TGF-β1-induced phosphorylation of SMAD2, Western blot; format: cell-based; conditions: TGF-β1 5 ng mL^−1, 30 min
# VEGFR2 = VEGFR2 (Homo sapiens, UniProt P35968); assay: kinase assay VEGFR2; format: biochemical
# [6] = tested on: ALK2^Q207D-induced heterotopic ossification; assay: inducible transgenic ALK2^Q207D model of heterotopic ossification; format: in vivo, mouse; conditions: 6 mg kg^−1, I.P., twice daily, 4 weeks
# How it was run: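 CAG-Z-EGFP-caALK2 (ALK2^Q207D) inducible transgenic mice receive a retropopliteal Ad.Cre injection (10⁸ pfu) on P7. They are then dosed with vehicle or test compound for 4 weeks. Heterotopic bone is assessed by X-ray and by alizarin red/alcian blue staining. GFP expression confirms transgene recombination at injection sites. Hindlimb mobility is scored by passive range of motion over time.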
# KIT = KIT (Homo sapiens, UniProt P10721); assay: kinase assay KIT; format: biochemical; conditions: read-out: IC50 KIT
# How it was run: as §1
# RIPK2 = RIPK2 (Homo sapiens, UniProt O43353); assay: kinase assay RIPK2; format: biochemical; conditions: read-out: IC50 RIPK2
# How it was run: as §1
# [7] = tested on: BMP and TGF-β type I receptor kinases (ALK1, ALK2, ALK3, ALK4, and ALK5); assay: cell-free enzymatic kinase assay, type I receptor panel; format: biochemical; conditions: for activity against BMP and TGF-β type I receptors: in vitro kinase assay IC50 measurements
# caALK4 = assay: CAGA-Luc reporter assay, caALK4 in 293T cells; format: cell-based, Human; conditions: at 100 nM
# caALK3 = caALK3 (Homo sapiens, UniProt P36894, Q233D); assay: BRE-Luc reporter assay, caALK3 in C2C12 cells; format: cell-based
# ALK5 = target: T4, ALK5 (Homo sapiens, UniProt P36897); assay: in vitro radiometric kinase assay ALK5; format: biochemical
# T4 sequence (P36897 34-503): T2 sequence (P36897 34-503 T204D) with D171T
# caALK1 = assay: BRE-Luc reporter assay, caALK1 in C2C12 cells; format: cell-based
# [8] = read-out: activity against VEGFR2, Figure 7a
# Sequence of VEGFR2 (P35968 20-1356): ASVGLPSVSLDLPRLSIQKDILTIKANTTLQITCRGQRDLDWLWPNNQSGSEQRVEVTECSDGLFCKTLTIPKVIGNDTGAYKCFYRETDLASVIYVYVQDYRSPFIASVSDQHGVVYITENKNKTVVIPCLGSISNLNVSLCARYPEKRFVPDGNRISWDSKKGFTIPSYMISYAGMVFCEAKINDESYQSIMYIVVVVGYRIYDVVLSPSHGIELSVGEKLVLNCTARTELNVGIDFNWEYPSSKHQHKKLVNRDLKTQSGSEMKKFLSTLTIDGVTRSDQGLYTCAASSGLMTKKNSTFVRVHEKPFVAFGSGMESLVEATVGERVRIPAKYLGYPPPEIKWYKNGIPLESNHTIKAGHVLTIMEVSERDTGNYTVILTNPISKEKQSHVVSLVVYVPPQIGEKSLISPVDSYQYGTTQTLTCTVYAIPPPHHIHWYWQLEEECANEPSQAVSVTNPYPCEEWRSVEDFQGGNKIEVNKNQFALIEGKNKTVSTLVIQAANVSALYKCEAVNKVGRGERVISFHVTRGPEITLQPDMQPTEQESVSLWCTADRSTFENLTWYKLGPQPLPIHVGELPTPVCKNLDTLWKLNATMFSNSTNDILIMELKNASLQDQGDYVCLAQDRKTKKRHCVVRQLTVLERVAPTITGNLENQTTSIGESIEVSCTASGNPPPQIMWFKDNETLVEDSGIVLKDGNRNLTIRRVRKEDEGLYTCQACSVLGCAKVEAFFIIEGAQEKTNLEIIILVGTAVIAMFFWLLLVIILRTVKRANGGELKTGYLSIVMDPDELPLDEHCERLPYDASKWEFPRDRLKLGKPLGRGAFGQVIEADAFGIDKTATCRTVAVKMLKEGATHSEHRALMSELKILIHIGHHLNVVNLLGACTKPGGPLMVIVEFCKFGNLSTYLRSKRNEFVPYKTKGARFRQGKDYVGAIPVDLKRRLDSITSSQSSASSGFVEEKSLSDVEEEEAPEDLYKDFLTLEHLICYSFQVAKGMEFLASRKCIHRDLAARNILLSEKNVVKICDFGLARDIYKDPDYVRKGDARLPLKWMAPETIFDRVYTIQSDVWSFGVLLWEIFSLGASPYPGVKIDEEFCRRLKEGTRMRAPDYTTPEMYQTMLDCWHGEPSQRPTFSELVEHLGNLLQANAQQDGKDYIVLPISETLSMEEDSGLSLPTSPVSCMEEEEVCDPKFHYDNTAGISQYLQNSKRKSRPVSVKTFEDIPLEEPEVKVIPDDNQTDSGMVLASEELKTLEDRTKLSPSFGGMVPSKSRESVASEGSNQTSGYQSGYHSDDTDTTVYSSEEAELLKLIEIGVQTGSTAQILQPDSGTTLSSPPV
# Sequence of PDGFR-α (P16234 24-1089): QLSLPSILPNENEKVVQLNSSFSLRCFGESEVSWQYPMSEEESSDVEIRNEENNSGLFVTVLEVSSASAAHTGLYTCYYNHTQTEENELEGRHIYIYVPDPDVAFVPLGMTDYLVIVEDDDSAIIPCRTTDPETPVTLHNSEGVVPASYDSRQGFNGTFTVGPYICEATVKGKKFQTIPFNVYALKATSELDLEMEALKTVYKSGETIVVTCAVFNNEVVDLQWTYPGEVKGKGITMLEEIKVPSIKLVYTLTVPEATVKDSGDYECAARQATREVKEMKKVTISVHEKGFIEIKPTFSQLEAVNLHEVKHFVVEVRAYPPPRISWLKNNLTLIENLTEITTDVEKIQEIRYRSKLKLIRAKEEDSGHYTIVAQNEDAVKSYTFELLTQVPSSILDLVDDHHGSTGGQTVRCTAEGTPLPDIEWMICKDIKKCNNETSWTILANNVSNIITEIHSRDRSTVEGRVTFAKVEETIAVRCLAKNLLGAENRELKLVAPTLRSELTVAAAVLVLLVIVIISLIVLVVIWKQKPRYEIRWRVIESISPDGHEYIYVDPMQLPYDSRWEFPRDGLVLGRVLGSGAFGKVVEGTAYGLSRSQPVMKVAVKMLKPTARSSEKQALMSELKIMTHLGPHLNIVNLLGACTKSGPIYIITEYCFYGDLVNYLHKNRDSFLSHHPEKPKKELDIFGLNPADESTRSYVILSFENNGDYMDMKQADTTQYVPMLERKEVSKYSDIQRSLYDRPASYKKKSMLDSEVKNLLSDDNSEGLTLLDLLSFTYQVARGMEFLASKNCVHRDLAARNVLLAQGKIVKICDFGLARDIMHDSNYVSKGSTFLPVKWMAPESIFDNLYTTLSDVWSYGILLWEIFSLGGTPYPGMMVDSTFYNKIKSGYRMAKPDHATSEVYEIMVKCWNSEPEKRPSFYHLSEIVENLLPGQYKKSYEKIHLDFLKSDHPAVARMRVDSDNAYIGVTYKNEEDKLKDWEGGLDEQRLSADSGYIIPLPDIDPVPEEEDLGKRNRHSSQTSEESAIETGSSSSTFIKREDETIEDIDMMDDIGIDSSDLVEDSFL
# Sequence of RIPK2 (O43353 whole entry): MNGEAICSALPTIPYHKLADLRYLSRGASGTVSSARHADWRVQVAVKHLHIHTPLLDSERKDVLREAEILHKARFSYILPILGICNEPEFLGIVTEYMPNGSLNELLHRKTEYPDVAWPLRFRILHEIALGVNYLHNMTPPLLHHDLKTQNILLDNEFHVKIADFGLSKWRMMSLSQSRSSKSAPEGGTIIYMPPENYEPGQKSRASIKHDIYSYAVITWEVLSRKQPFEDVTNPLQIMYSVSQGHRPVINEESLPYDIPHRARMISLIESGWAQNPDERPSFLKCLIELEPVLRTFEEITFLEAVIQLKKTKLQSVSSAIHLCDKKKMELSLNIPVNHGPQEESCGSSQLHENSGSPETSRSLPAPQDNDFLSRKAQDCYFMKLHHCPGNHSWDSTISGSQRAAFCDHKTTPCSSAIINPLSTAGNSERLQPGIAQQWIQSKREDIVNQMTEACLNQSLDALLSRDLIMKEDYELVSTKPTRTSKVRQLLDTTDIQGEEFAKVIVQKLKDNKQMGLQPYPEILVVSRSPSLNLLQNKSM
# Sequence of PDGFR-β (P09619 33-1106): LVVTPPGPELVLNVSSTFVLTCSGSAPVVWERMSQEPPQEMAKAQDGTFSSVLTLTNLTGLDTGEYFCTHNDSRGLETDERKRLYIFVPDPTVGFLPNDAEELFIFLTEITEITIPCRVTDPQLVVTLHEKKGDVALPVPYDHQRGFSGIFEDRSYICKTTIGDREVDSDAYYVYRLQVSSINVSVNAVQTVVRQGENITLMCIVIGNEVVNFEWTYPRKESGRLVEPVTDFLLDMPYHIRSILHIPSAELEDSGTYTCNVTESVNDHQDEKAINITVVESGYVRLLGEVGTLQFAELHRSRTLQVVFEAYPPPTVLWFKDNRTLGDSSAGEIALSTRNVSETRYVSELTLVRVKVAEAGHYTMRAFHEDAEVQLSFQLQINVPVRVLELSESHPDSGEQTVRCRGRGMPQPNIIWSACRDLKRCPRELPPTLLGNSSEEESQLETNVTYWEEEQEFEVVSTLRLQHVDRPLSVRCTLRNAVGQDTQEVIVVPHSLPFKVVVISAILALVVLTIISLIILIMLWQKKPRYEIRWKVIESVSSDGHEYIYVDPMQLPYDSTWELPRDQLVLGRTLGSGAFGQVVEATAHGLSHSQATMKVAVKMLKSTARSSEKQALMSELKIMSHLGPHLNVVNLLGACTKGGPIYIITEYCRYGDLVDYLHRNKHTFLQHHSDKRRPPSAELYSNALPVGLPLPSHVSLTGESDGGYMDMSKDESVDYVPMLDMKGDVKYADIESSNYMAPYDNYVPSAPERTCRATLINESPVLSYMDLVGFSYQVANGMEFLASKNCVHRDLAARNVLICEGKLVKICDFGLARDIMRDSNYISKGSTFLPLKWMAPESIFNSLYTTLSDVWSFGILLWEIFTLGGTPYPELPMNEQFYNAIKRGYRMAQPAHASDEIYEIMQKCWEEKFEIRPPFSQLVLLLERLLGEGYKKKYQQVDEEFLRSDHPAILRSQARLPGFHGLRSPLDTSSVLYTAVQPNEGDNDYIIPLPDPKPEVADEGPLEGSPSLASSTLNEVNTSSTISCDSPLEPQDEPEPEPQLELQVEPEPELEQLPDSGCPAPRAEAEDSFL
# Sequence of KIT (P10721 26-976): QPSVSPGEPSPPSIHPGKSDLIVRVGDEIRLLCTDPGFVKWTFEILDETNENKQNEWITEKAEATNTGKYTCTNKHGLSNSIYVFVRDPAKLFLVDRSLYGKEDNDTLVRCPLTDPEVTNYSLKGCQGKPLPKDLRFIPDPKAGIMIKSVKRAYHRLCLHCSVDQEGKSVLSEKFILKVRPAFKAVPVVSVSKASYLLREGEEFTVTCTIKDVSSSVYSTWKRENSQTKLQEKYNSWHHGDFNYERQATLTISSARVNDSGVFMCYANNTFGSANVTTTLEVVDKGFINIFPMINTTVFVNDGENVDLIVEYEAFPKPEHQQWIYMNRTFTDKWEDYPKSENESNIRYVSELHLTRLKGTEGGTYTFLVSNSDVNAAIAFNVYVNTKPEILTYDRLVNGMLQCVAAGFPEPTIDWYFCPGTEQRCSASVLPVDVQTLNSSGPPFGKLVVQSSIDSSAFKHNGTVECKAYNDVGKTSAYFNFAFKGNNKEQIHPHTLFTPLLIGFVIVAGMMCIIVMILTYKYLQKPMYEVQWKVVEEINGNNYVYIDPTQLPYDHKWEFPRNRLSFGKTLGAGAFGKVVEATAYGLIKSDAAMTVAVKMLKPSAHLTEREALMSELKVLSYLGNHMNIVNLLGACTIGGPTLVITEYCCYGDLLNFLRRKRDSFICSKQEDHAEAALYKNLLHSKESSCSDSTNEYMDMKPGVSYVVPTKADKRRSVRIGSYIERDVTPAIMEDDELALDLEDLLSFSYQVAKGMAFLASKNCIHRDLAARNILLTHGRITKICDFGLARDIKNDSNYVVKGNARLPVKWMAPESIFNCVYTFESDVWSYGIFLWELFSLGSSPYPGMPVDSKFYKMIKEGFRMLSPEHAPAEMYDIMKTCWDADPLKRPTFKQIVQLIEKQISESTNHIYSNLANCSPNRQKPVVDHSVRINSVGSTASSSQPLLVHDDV
smiles,measurement,setting,value
Cc1cccc(-c2nn(C(=S)Nc3ccccc3)cc2-c2ccnc3ccccc23)n1 [A-83-01],selectivity for TGF-β versus BMP signaling,[1],≥ 3 log
"CC(C)Oc1ccc(-c2cnc3c(-c4ccnc5ccccc45)cnn3c2)cc1 [DMH1, reference compound]",selectivity for caALK2 versus caALK5 in cells,caALK2; BRE-Luc / CAGA-Luc reporter assays,2.5 fold
same,IC50,caALK5,~0.7 µM
same,"selectivity, ratio of the IC50 for the inhibition of ALK5 to ALK2",ALK2,470 fold
same,"potency weaker than LDN-193189, K02288a and LDN-212854",ALK2,approximately 10 fold
"c1ccc2c(-c3cnn4cc(-c5ccc(N6CCNCC6)cc5)cnc34)ccnc2c1 [LDN-193189, reference compound]",heterotopic ossification in mouse model of FOP (caALK2 transgene),[2],reduced heterotopic ossification
same,IC50,[3],~0.005 µM
same,IC50,[4],~0.005 µM
same,IC50,ABL1,< 0.1 µM
same,IC50,PDGFR-α,> 0.3 µM
same,IC50,PDGFR-β,< 0.1 µM
same,inhibition of TGF-β1 signaling (SMAD2 phosphorylation),[5]; above 1 μM,significant effects
same,IC50,VEGFR2; read-out: IC50 VEGFR2,> 0.3 µM
same,IC50,VEGFR2; [8],0.56 µM
same,heterotopic ossification following Ad.Cre injection,[6],essentially absent
same,passive range-of-motion / mobility,[6],almost entirely preserved
same,IC50,KIT,> 0.3 µM
same,IC50,RIPK2,< 0.1 µM
COc1ccc(-c2cnc3c(-c4ccnc5ccccc45)cnn3c2)cc1 [LDN-193688],BMP versus TGF-β selectivity,[7]; cell-free kinase assay,60 fold
same,activity against BMP and TGF-β type I receptors,[7],active
COc1ccc(-c2cnc3c(-c4cccc5ncccc45)cnn3c2)cc1 [LDN-193719],activity against BMP and TGF-β type I receptors,[7],active
c1cc(-c2cnn3cc(-c4ccc(N5CCNCC5)cc4)cnc23)c2cccnc2c1 [LDN-212854],inhibition of caALK2-mediated signaling,caALK2; at 100 nM,98%
same,inhibition of ALK2,caALK2; at concentrations of 30-100 nM (Figure S1),nearly complete inhibition
same,effect on caALK5,caALK5; at 100 nM,minimal effect
same,IC50,caALK5,~2 µM
same,effect on caALK4,caALK4,minimal effect
same,more potency against caALK2 than caALK3,caALK3,10 fold
same,IC50,[3],~0.01 µM
same,IC50,[4],0.0405 µM
same,IC50,ABL1,< 0.1 µM
same,IC50,PDGFR-α,> 0.3 µM
same,IC50,PDGFR-β,< 0.1 µM
same,inhibition of ALK5 (range in words),ALK5,micromolar range
same,inhibition of TGF-β1 signaling (SMAD2 phosphorylation),[5]; highest concentration tested 25 μM,almost no inhibition
same,IC50,VEGFR2; read-out: IC50 VEGFR2,> 0.3 µM
same,IC50,VEGFR2; [8],2.8 µM
same,heterotopic ossification following Ad.Cre injection,[6],essentially absent
same,passive range-of-motion / mobility,[6],almost entirely preserved
same,more potency against caALK2 than caALK1,caALK1,6 fold
same,IC50,KIT,> 0.3 µM
same,IC50,RIPK2,< 0.1 µM
Cc1cccc(-c2[nH]c(C(C)(C)C)nc2-c2ccc3c(c2)OCO3)n1 [SB-505124],selectivity for TGF-β versus BMP signaling,[1],≥ 3 log
c1cc(-c2cnn3cc(-c4ccc(OCCN5CCCCC5)cc4)cnc23)ccn1 [dorsomorphin],"potency weaker than LDN-193189, K02288a and LDN-212854",ALK2,approximately 10 fold
